Data on 1 compound can be found in ChEMBL document CHEMBL1134529, “4-Hydroxy-5,6-dihydropyrones as inhibitors of HIV protease: the effect of heterocyclic substituents at C-6 on antiviral potency and pharmacokinetic parameters” (J Med Chem, 2001).

Structures are written as SMILES. Where “and” joins values, the source holds several entries; their conditions need not be identical. Identical values can stand only once.

Usually bioavailability stands for dose-corrected exposure relative to a reference, in per cent. Broadly, the Cmax is the maximum level reached in the sampled fluid or tissue. In general, Tmax refers to the time at which the peak concentration occurs. What is called EC50 is the concentration needed to bring the measured effect to its halfway point. A low value points to higher potency in that assay. The IC50 is the midpoint of a concentration-inhibition curve.

Series [1] is described as follows: Bioavailability. The class given is ADME, organism-based. The conditions noted are these: eutheria, in vivo. In short, it runs like this: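 Dogs dosed at 10 mg/kg. Vehicle was either the sodium salt in normal saline or the free acid in 0.1 NaOH buffered to pH 10, depending on compound.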
Series [2] in a line: Compound was evaluated for pharmacokinetic parameter, Cmax in rat at 25 mg/kg po. The class given is ADME, organism-based. Further details: dose 25 mg/kg, route oral. The conditions noted are these: in vivo.
Series [3] in a line: compound was evaluated for pharmacokinetic parameter, Tmax. The class given is ADME, organism-based. The conditions noted are these: in vivo. In a few lines:
(§1)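 Species-dependent dosing. Mice: 25 mg/kg po in 20% 0.1 N NaOH/80% 0.5% methylcellulose; values from a pool of five mice; plasma levels by HPLC. Rats: 10 mg/kg po by capsule or pH 7.4-buffered solution; average of two animals. Dogs: 10 mg/kg in saline (sodium salt) or pH 10-buffered 0.1 NaOH (free acid).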

Series [4] is described as follows: Toxicity measured in CEM cells in the absence of virus. In kind it is cell-based. The conditions noted are these: human, CEM cells (CCRF-CEM); read-out: TC50 (the source's name).
Series [5] deals with Human immunodeficiency virus 1. Nature of the series: Antiviral activity in HIV infected CEM cells as effective concentration at which 50% of the cells are protected from cytopathic effect. The class given is functional, organism-based. The conditions noted are these: Human immunodeficiency virus 1, CCRF-CEM. In short, it runs like this: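 HIV-IIIB-infected human lymphocyte-derived CEM cells. EC50 is the drug concentration at which 50% of cells are protected from HIV cytopathic effects. Testing was done at Southern Research Institute.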

The target in series [6] is Human immunodeficiency virus type 1 protease (Human immunodeficiency virus 1, UniProt Q72874). Nature of the series: HIV-1 protease inhibition. In a few lines:
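Affinity-purified HIV-1 protease (1.5 nM final) with 40 µM peptide substrate His-Lys-Ala-Arg-Val-Leu-(p-NO2-Phe)-Glu-Ala-Nle-Ser-NH2 and 1.0% DMSO. Buffer: 80 mM MES, 160 mM NaCl, 1.0 mM DTT, 1.0 mM EDTA, 0.1% PEG 8000, pH 6.2. Incubated 60 min at 37 °C, then quenched with TFA (2% final). Products separated by reverse-phase HPLC and read at 220 nm. Percent control derived from % conversion with vs without inhibitor; IC50 then determined.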

Series [7] can be described thus: compound was evaluated for pharmacokinetic parameter, half life period (T1/2). In kind it is ADME, organism-based. The conditions noted are these: in vivo. In a few lines:
as §1

`Cc1cc(SC2=C(O)O[C@](CCc3ccsc3)(C(C)C)CC2=O)c(C(C)(C)C)cc1CO` showed a bioavailability in series [1] of 88%. For the same compound, the maximum concentration (Cmax) in series [2] came out at 14.7 µM. In series [3], the Tmax worked out at 0.5 h. For the same compound, the CC50 in series [4] worked out at 91000 nM. Also, the concentration giving a half-maximal response (EC50) in series [5] is 120 nM. Besides, the IC50 in series [6] is 0.13 nM. Further, the T1/2 in series [7] was 11.5 h and 5.4 h.
